According to ChEMBL document CHEMBL2086328, “¹⁸F-labeled 2-phenylquinoxaline derivatives as potential positron emission tomography probes for in vivo imaging of β-amyloid plaques” (Eur J Med Chem, 2012):
pKi: −log10 of the molar value. One block for each compound: values may come before it. The source made the active and inactive calls. The rule behind the calls is not given here.

Columns and labels:
[1] = target: Amyloid-beta precursor protein (Homo sapiens) (UniProt P05067); assay: Binding affinity to beta-amyloid in Alzheimer's disease patient brain at 1.85 MBq/[…] after 1 hr by thioflavin-S based autoradiography; settings: 1.85 M, tested as the 18F-labelled form
Sequence of Amyloid-beta precursor protein (Homo sapiens) (P05067 whole entry): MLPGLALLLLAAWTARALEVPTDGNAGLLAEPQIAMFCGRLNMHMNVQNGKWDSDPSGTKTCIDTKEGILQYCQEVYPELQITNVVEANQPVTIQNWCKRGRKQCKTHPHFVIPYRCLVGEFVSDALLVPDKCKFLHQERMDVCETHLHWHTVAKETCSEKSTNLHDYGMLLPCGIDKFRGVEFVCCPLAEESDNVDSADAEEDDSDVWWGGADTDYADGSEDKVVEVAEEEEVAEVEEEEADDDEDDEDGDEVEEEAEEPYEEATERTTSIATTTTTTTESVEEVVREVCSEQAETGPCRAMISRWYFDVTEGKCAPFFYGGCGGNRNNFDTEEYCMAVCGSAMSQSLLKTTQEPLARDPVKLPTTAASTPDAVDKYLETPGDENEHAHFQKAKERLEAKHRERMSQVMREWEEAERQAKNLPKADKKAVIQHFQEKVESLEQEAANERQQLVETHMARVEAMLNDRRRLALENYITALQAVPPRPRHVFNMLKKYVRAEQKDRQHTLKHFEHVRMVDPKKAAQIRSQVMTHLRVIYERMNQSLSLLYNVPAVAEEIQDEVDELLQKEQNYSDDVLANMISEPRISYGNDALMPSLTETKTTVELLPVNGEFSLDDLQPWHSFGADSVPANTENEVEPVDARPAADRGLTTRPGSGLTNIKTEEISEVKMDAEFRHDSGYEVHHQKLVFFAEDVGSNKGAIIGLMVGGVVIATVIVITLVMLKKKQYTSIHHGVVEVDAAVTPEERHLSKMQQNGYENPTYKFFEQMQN
Procedure, shortened: (§1)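 Paraffin human temporal-lobe sections (5 µm; AD case or control) deparaffinized through xylene and graded ethanol, then PBS (0.2 M, pH 7.4) for 30 min. Incubated with 18F tracer (1.85 MBq/200 µL), 1 h, room temperature; washed in 40% EtOH, rinsed in water; phosphor plate exposure 2 h.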

Mus musculus = organism: Mus musculus; assay: Binding affinity to beta-amyloid in APPswe/PSEN1 transgenic C57BL6 mouse model brain at 1.85 MBq/[…] after 1 hr by thioflavin-S based autoradiography; settings: 1.85 M, tested as the 18F-labelled form
Procedure, shortened: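 Transgenic mouse brain sections deparaffinized, then incubated with 18F tracer (1.85 MBq/200 µL) for 1 h at room temperature. Washed in 40% EtOH, phosphor-imaged after 2 h exposure. Same sections then stained with 0.125% thioflavin-S in 10% EtOH for 3 min and imaged by fluorescence (excitation 405 nm, long-pass 505 nm).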

[2] = Displacement of [125I]IMPY from amyloid beta (1 to 42) after 2 hrs by gamma counting
Procedure, shortened: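 Competition binding against [125I]IMPY (radiochemical purity >95%) on Aβ1-42 aggregates with 1% BSA solution; inhibitor 10^-4–10^-9.5 M; 37 °C, 2 h. Free and bound separated by vacuum filtration on GF/B filters, three PBS washes (0.02 M, pH 7.4, room temperature); filters gamma-counted. Three repeats; IC50 fitted, Ki from Cheng–Prusoff.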

[3] = target: Amyloid-beta precursor protein (Homo sapiens) (UniProt P05067); assay: Binding affinity to beta-amyloid in normal human brain at 1.85 MBq/[…] after 1 hr by thioflavin-S based autoradiography; settings: 1.85 M, tested as the 18F-labelled form; procedure, shortened: as §1
Brain [4] = assay: Biodistribution in ICR mouse brain at 370 kBq, iv after 2 mins by gamma counting; type: ADME, organism-based; settings: in vivo
Procedure, shortened: (§2)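 Male ICR mice (five weeks, 20–22 g), tail-vein injection of 18F tracer in 0.1 mL saline with 10% EtOH. Killed by decapitation at set times, n = 5 per time point. Organs removed, weighed and gamma-counted; %ID/g wet tissue from comparison with diluted aliquots of injected dose; mean ± SD.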

Stomach [5] = assay: Biodistribution in ICR mouse stomach at 370 kBq, iv after 2 mins by gamma counting; type: ADME, organism-based; settings: in vivo; procedure, shortened: as §2
Brain [6] = assay: Ratio of drug level in ICR mouse brain after 2 mins to ICR mouse brain after 60 mins at 370 kBq, iv; type: ADME, organism-based; settings: in vivo
Procedure, shortened: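 Same intravenous study in ICR mice (370 kBq 18F tracer in saline/10% EtOH, n = 5 per time point). Ratio is brain %ID/g at 2 min divided by brain %ID/g at 60 min post-injection.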

Blood [7] = assay: Biodistribution in ICR mouse blood at 370 kBq, iv after 60 mins by gamma counting; type: ADME, organism-based; settings: in vivo, 1 h; procedure, shortened: as §2
Stomach [8] = assay: Biodistribution in ICR mouse stomach at 370 kBq, iv after 10 mins by gamma counting; type: ADME, organism-based; settings: in vivo; procedure, shortened: as §2
Heart [9] = assay: Biodistribution in ICR mouse heart at 370 kBq, iv after 10 mins by gamma counting; type: ADME, organism-based; settings: in vivo; procedure, shortened: as §2
Intestine [10] = assay: Biodistribution in ICR mouse intestine at 370 kBq, iv after 30 mins by gamma counting; type: ADME, organism-based; settings: in vivo, 0.5 h; procedure, shortened: as §2
Liver [11] = assay: Biodistribution in ICR mouse liver at 370 kBq, iv after 60 mins by gamma counting; type: ADME, organism-based; settings: in vivo, 1 h; procedure, shortened: as §2
Brain [12] = assay: Biodistribution in ICR mouse brain at 370 kBq, iv after 60 mins by gamma counting; type: ADME, organism-based; settings: in vivo, 1 h; procedure, shortened: as §2
Lung [13] = assay: Biodistribution in ICR mouse lung at 370 kBq, iv after 10 mins by gamma counting; type: ADME, organism-based; settings: in vivo; procedure, shortened: as §2
Bone [14] = assay: Biodistribution in ICR mouse bone at 370 kBq, iv after 60 mins by gamma counting; type: ADME, organism-based, Bone element; settings: in vivo, 1 h; procedure, shortened: as §2
Stomach [15] = assay: Biodistribution in ICR mouse stomach at 370 kBq, iv after 60 mins by gamma counting; type: ADME, organism-based; settings: in vivo, 1 h; procedure, shortened: as §2
Spleen [16] = assay: Biodistribution in ICR mouse spleen at 370 kBq, iv after 2 mins by gamma counting; type: ADME, organism-based; settings: in vivo; procedure, shortened: as §2
Lung [17] = assay: Biodistribution in ICR mouse lung at 370 kBq, iv after 2 mins by gamma counting; type: ADME, organism-based; settings: in vivo; procedure, shortened: as §2
Spleen [18] = assay: Biodistribution in ICR mouse spleen at 370 kBq, iv after 30 mins by gamma counting; type: ADME, organism-based; settings: in vivo, 0.5 h; procedure, shortened: as §2
Bone [19] = assay: Biodistribution in ICR mouse bone at 370 kBq, iv after 10 mins by gamma counting; type: ADME, organism-based, Bone element; settings: in vivo; procedure, shortened: as §2
Kidney [20] = assay: Biodistribution in ICR mouse kidney at 370 kBq, iv after 30 mins by gamma counting; type: ADME, organism-based; settings: in vivo, 0.5 h; procedure, shortened: as §2
Kidney [21] = assay: Biodistribution in ICR mouse kidney at 370 kBq, iv after 60 mins by gamma counting; type: ADME, organism-based; settings: in vivo, 1 h; procedure, shortened: as §2
Kidney [22] = assay: Biodistribution in ICR mouse kidney at 370 kBq, iv after 10 mins by gamma counting; type: ADME, organism-based; settings: in vivo; procedure, shortened: as §2
Brain [23] = assay: Biodistribution in ICR mouse brain at 370 kBq, iv after 10 mins by gamma counting; type: ADME, organism-based; settings: in vivo; procedure, shortened: as §2
Stomach [24] = assay: Biodistribution in ICR mouse stomach at 370 kBq, iv after 30 mins by gamma counting; type: ADME, organism-based; settings: in vivo, 0.5 h; procedure, shortened: as §2
Spleen [25] = assay: Biodistribution in ICR mouse spleen at 370 kBq, iv after 60 mins by gamma counting; type: ADME, organism-based; settings: in vivo, 1 h; procedure, shortened: as §2
Liver [26] = assay: Biodistribution in ICR mouse liver at 370 kBq, iv after 2 mins by gamma counting; type: ADME, organism-based; settings: in vivo; procedure, shortened: as §2
Bone [27] = assay: Biodistribution in ICR mouse bone at 370 kBq, iv after 2 mins by gamma counting; type: ADME, organism-based, Bone element; settings: in vivo; procedure, shortened: as §2
Brain [28] = assay: Biodistribution in ICR mouse brain at 370 kBq, iv after 30 mins by gamma counting; type: ADME, organism-based; settings: in vivo, 0.5 h; procedure, shortened: as §2
Liver [29] = assay: Biodistribution in ICR mouse liver at 370 kBq, iv after 10 mins by gamma counting; type: ADME, organism-based; settings: in vivo; procedure, shortened: as §2
Kidney [30] = assay: Biodistribution in ICR mouse kidney at 370 kBq, iv after 2 mins by gamma counting; type: ADME, organism-based; settings: in vivo; procedure, shortened: as §2
Heart [31] = assay: Biodistribution in ICR mouse heart at 370 kBq, iv after 30 mins by gamma counting; type: ADME, organism-based; settings: in vivo, 0.5 h; procedure, shortened: as §2
Blood [32] = assay: Biodistribution in ICR mouse blood at 370 kBq, iv after 30 mins by gamma counting; type: ADME, organism-based; settings: in vivo, 0.5 h; procedure, shortened: as §2
Spleen [33] = assay: Biodistribution in ICR mouse spleen at 370 kBq, iv after 10 mins by gamma counting; type: ADME, organism-based; settings: in vivo; procedure, shortened: as §2
Heart [34] = assay: Biodistribution in ICR mouse heart at 370 kBq, iv after 60 mins by gamma counting; type: ADME, organism-based; settings: in vivo, 1 h; procedure, shortened: as §2
Intestine [35] = assay: Biodistribution in ICR mouse intestine at 370 kBq, iv after 60 mins by gamma counting; type: ADME, organism-based; settings: in vivo, 1 h; procedure, shortened: as §2
Intestine [36] = assay: Biodistribution in ICR mouse intestine at 370 kBq, iv after 2 mins by gamma counting; type: ADME, organism-based; settings: in vivo; procedure, shortened: as §2
Lung [37] = assay: Biodistribution in ICR mouse lung at 370 kBq, iv after 30 mins by gamma counting; type: ADME, organism-based; settings: in vivo, 0.5 h; procedure, shortened: as §2
[38] = Lipophilicity, log D of the compound; type: physicochemical; settings: octanol/water
Procedure, shortened: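 18F tracer (740 kBq) in 3 g n-octanol plus 3 g PBS (0.05 M, pH 7.4). Vortexed 3 min at room temperature, centrifuged 5 min at 3000 rpm; weighed samples from octanol and buffer layers counted.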

Heart [39] = assay: Biodistribution in ICR mouse heart at 370 kBq, iv after 2 mins by gamma counting; type: ADME, organism-based; settings: in vivo; procedure, shortened: as §2
Blood [40] = assay: Biodistribution in ICR mouse blood at 370 kBq, iv after 2 mins by gamma counting; type: ADME, organism-based; settings: in vivo; procedure, shortened: as §2
Bone [41] = assay: Biodistribution in ICR mouse bone at 370 kBq, iv after 30 mins by gamma counting; type: ADME, organism-based, Bone element; settings: in vivo, 0.5 h; procedure, shortened: as §2
Intestine [42] = assay: Biodistribution in ICR mouse intestine at 370 kBq, iv after 10 mins by gamma counting; type: ADME, organism-based; settings: in vivo; procedure, shortened: as §2
Lung [43] = assay: Biodistribution in ICR mouse lung at 370 kBq, iv after 60 mins by gamma counting; type: ADME, organism-based; settings: in vivo, 1 h; procedure, shortened: as §2
Liver [44] = assay: Biodistribution in ICR mouse liver at 370 kBq, iv after 30 mins by gamma counting; type: ADME, organism-based; settings: in vivo, 0.5 h; procedure, shortened: as §2
Blood [45] = assay: Biodistribution in ICR mouse blood at 370 kBq, iv after 10 mins by gamma counting; type: ADME, organism-based; settings: in vivo; procedure, shortened: as §2

Activity [1]: Active | Activity (Mus musculus): Active | pKi [2]: 8.00 | Activity [3]: inactive
SMILES: CNc1ccc2nc(-c3ccc(OCCF)cc3)cnc2c1

Drug uptake (Brain [4]): 8.17 % ID/g | Drug uptake (Stomach [5]): 1.81 %ID | Ratio (Brain [6]): 2.58 | Drug uptake (Blood [7]): 5.24 % ID/g | Drug uptake (Stomach [8]): 2.55 %ID | Drug uptake (Heart [9]): 4.27 % ID/g | Drug uptake (Intestine [10]): 17.15 %ID | Drug uptake (Liver [11]): 5 % ID/g | Drug uptake (Brain [12]): 3.17 % ID/g | Drug uptake (Lung [13]): 4.36 % ID/g | Drug uptake (Bone [14]): 6.2 % ID/g | Drug uptake (Stomach [15]): 2.5 %ID | Drug uptake (Spleen [16]): 4.71 % ID/g | Drug uptake (Lung [17]): 6.38 % ID/g | Drug uptake (Spleen [18]): 3.35 % ID/g | Drug uptake (Bone [19]): 2.84 % ID/g | Drug uptake (Kidney [20]): 4.25 % ID/g | Drug uptake (Kidney [21]): 3.79 % ID/g | Drug uptake (Kidney [22]): 5.96 % ID/g | Drug uptake (Brain [23]): 5.07 % ID/g | Drug uptake (Stomach [24]): 1.84 %ID | Drug uptake (Spleen [25]): 3.04 % ID/g | Drug uptake (Liver [26]): 9.5 % ID/g | Drug uptake (Bone [27]): 2.46 % ID/g | Drug uptake (Brain [28]): 3.45 % ID/g | Drug uptake (Liver [29]): 7.8 % ID/g | Drug uptake (Kidney [30]): 9.37 % ID/g | Drug uptake (Heart [31]): 4.28 % ID/g | Drug uptake (Blood [32]): 5.09 % ID/g | Drug uptake (Spleen [33]): 3.87 % ID/g | Drug uptake (Heart [34]): 4.24 % ID/g | Drug uptake (Intestine [35]): 18.75 %ID | Drug uptake (Intestine [36]): 9.63 %ID | Drug uptake (Lung [37]): 3.78 % ID/g | logD [38]: 3.14 | Drug uptake (Heart [39]): 6.08 % ID/g | Drug uptake (Blood [40]): 4.93 % ID/g | Drug uptake (Bone [41]): 5.73 % ID/g | Drug uptake (Intestine [42]): 12.87 %ID | Drug uptake (Lung [43]): 3.77 % ID/g | Drug uptake (Liver [44]): 5.37 % ID/g | Drug uptake (Blood [45]): 4.68 % ID/g
SMILES: CNc1ccc2nc(-c3ccc(OCC[18F])cc3)cnc2c1
